Converted amounts (≈) assume the structure as drawn.
Tests used:
Format in all cases: functional
Candida albicans = assay: Antifungal activity against Candida albicans Berkout KCCM 50235 after 1 day by two fold broth dilution method; conditions: Berkout KCCM 50235, 24 h
Method in brief: (§1)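 Yeasts were tested by twofold broth dilution in modified Sabouraud dextrose broth with about 1 × 10⁵ cells/mL inoculum. Final compound concentrations ran from […]. Incubation was at 37 °C with the MIC read after 1 day. Fluconazole and 5-fluorocytosine were the standard comparators.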

Cryptococcus neoformans = assay: Antifungal activity against Cryptococcus neoformans KCCM 50564 after 1 day by two fold broth dilution method; conditions: KCCM 50564, 24 h; method in brief: as §1
Aspergillus niger = assay: Antifungal activity against Aspergillus niger KCTC 1231 after 2 days by two fold broth dilution method; conditions: KCTC 1231, 48 h
Method in brief: (§2)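 Twofold broth dilution in modified Sabouraud dextrose broth, inoculum about 1 × 10⁵ cells/mL. Compounds were tested at final concentrations of […]. Plates were incubated at 37 °C and the MIC was read after 2 days. Fluconazole and 5-fluorocytosine served as reference agents.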

Aspergillus flavus = assay: Antifungal activity against Aspergillus flavus KCCM 11899 after 2 days by two fold broth dilution method; conditions: KCCM 11899, 48 h; method in brief: as §2
Pichia kudriavzevii = assay: Antifungal activity against Candida krusei Berkout KCCM 11655 after 1 day by two fold broth dilution method; conditions: Berkout KCCM 11655, 24 h; method in brief: as §1
Candida tropicalis = assay: Antifungal activity against Candida tropicalis Berkout KCCM 50662 after 1 day by two fold broth dilution method; conditions: Berkout KCCM 50662, 24 h; method in brief: as §1

SMILES | MIC (Candida albicans) | MIC (Cryptococcus neoformans) | MIC (Aspergillus niger) | MIC (Aspergillus flavus) | MIC (Pichia kudriavzevii) | MIC (Candida tropicalis)
OC(Cn1cncn1)(Cn1cncn1)c1ccc(F)cc1F [FLUCONAZOLE] | 50 µg/mL (≈ 163 µM) | 6.3 µg/mL (≈ 20.6 µM) | 25 µg/mL (≈ 81.6 µM) | 25 µg/mL (≈ 81.6 µM) | 25 µg/mL (≈ 81.6 µM) | 6.3 µg/mL (≈ 20.6 µM)
CC(=O)c1cc(O)ccc1O | 50 µg/mL (≈ 329 µM) | 50 µg/mL (≈ 329 µM) | > 100 µg/mL | 100 µg/mL (≈ 657 µM) | 100 µg/mL (≈ 657 µM) | 50 µg/mL (≈ 329 µM)
COC(=O)c1c(C)nc(C)c2c1C(=O)C(Cl)=C(Nc1ccc(Cl)cc1)C2=O | 1.6 µg/mL (≈ 3.95 µM) | 12.5 µg/mL (≈ 30.8 µM) | 3.2 µg/mL (≈ 7.9 µM) | 1.6 µg/mL (≈ 3.95 µM) | 12.5 µg/mL (≈ 30.8 µM) | 6.3 µg/mL (≈ 15.5 µM)
COC(=O)c1c(C)nc(C)c2c1C(=O)C(Br)=C(Nc1ccc(F)c(F)c1)C2=O | 6.3 µg/mL (≈ 14 µM) | 12.5 µg/mL (≈ 27.7 µM) | 6.3 µg/mL (≈ 14 µM) | 12.5 µg/mL (≈ 27.7 µM) | 25 µg/mL (≈ 55.4 µM) | 1.6 µg/mL (≈ 3.55 µM)
COC(=O)c1c(C)nc(C)c2c1C(=O)C=C(Nc1ccc(C)cc1)C2=O | 25 µg/mL (≈ 71.4 µM) | 12.5 µg/mL (≈ 35.7 µM) | 25 µg/mL (≈ 71.4 µM) | 25 µg/mL (≈ 71.4 µM) | 25 µg/mL (≈ 71.4 µM) | 25 µg/mL (≈ 71.4 µM)
COC(=O)c1c(C)nc(C)c2c1C(=O)C(Cl)=C(Nc1ccc(C#N)cc1)C2=O | 1.6 µg/mL (≈ 4.04 µM) | 1.6 µg/mL (≈ 4.04 µM) | 6.3 µg/mL (≈ 15.9 µM) | 6.3 µg/mL (≈ 15.9 µM) | 12.5 µg/mL (≈ 31.6 µM) | 12.5 µg/mL (≈ 31.6 µM)
COC(=O)c1c(C)nc(C)c2c1C(=O)C(Br)=C(Nc1ccc(OC)cc1)C2=O | 0.8 µg/mL (≈ 1.8 µM) | 1.6 µg/mL (≈ 3.59 µM) | 1.6 µg/mL (≈ 3.59 µM) | 12.5 µg/mL (≈ 28.1 µM) | 1.6 µg/mL (≈ 3.59 µM) | 12.5 µg/mL (≈ 28.1 µM)
COC(=O)c1c(C)nc(C)c2c1C(=O)C(Br)=C(Nc1ccc(Br)cc1)C2=O | 1.6 µg/mL (≈ 3.24 µM) | 12.5 µg/mL (≈ 25.3 µM) | 1.6 µg/mL (≈ 3.24 µM) | 3.2 µg/mL (≈ 6.48 µM) | 12.5 µg/mL (≈ 25.3 µM) | 1.6 µg/mL (≈ 3.24 µM)
Nc1nc(=O)[nH]cc1F [FLUCYTOSINE] | 3.2 µg/mL (≈ 24.8 µM) | 12.5 µg/mL (≈ 96.8 µM) | 6.3 µg/mL (≈ 48.8 µM) | 6.3 µg/mL (≈ 48.8 µM) | 6.3 µg/mL (≈ 48.8 µM) | 3.2 µg/mL (≈ 24.8 µM)
COC(=O)c1c(C)nc(C)c2c1C(=O)C(Cl)=C(Nc1ccc(Br)cc1)C2=O | 1.6 µg/mL (≈ 3.56 µM) | 3.2 µg/mL (≈ 7.12 µM) | 1.6 µg/mL (≈ 3.56 µM) | 6.3 µg/mL (≈ 14 µM) | 6.3 µg/mL (≈ 14 µM) | 12.5 µg/mL (≈ 27.8 µM)
COC(=O)c1c(C)nc(C)c2c1C(=O)C=C(Sc1ccc(O)cc1)C2=O | 25 µg/mL (≈ 67.7 µM) | 3.2 µg/mL (≈ 8.66 µM) | 6.3 µg/mL (≈ 17.1 µM) | 6.3 µg/mL (≈ 17.1 µM) | 6.3 µg/mL (≈ 17.1 µM) | 25 µg/mL (≈ 67.7 µM)
COC(=O)c1c(C)nc(C)c2c1C(=O)C=CC2=O | 25 µg/mL (≈ 102 µM) | 50 µg/mL (≈ 204 µM) | > 100 µg/mL | 50 µg/mL (≈ 204 µM) | 50 µg/mL (≈ 204 µM) | 12.5 µg/mL (≈ 51 µM)
COC(=O)c1c(C)nc(C)c2c1C(=O)C(Cl)=C(Nc1ccc(I)cc1)C2=O | 6.3 µg/mL (≈ 12.7 µM) | 3.2 µg/mL (≈ 6.44 µM) | 1.6 µg/mL (≈ 3.22 µM) | 25 µg/mL (≈ 50.3 µM) | 12.5 µg/mL (≈ 25.2 µM) | 6.3 µg/mL (≈ 12.7 µM)
COC(=O)c1c(C)nc(C)c2c1C(=O)C=C(Nc1ccc(I)cc1)C2=O | 12.5 µg/mL (≈ 27 µM) | 6.3 µg/mL (≈ 13.6 µM) | 12.5 µg/mL (≈ 27 µM) | 12.5 µg/mL (≈ 27 µM) | 12.5 µg/mL (≈ 27 µM) | 12.5 µg/mL (≈ 27 µM)
COC(=O)c1c(C)nc(C)c2c1C(=O)C(Br)=C(Nc1ccc(C)cc1)C2=O | 6.3 µg/mL (≈ 14.7 µM) | 6.3 µg/mL (≈ 14.7 µM) | 6.3 µg/mL (≈ 14.7 µM) | 25 µg/mL (≈ 58.2 µM) | 6.3 µg/mL (≈ 14.7 µM) | 1.6 µg/mL (≈ 3.73 µM)
COC(=O)c1c(C)nc(C)c2c1C(=O)C(Br)=C(Nc1ccc(F)cc1)C2=O | 6.3 µg/mL (≈ 14.5 µM) | 6.3 µg/mL (≈ 14.5 µM) | 6.3 µg/mL (≈ 14.5 µM) | 12.5 µg/mL (≈ 28.9 µM) | 12.5 µg/mL (≈ 28.9 µM) | 6.3 µg/mL (≈ 14.5 µM)
COC(=O)c1c(C)nc(C)c2c1C(=O)C(Cl)=C(Nc1ccc(F)cc1)C2=O | 1.6 µg/mL (≈ 4.12 µM) | 6.3 µg/mL (≈ 16.2 µM) | 1.6 µg/mL (≈ 4.12 µM) | 6.3 µg/mL (≈ 16.2 µM) | 6.3 µg/mL (≈ 16.2 µM) | 1.6 µg/mL (≈ 4.12 µM)
COC(=O)c1c(C)nc(C)c2c1C(=O)C=C(Sc1ccc(C)c(C)c1)C2=O | 25 µg/mL (≈ 65.5 µM) | 6.3 µg/mL (≈ 16.5 µM) | 6.3 µg/mL (≈ 16.5 µM) | 6.3 µg/mL (≈ 16.5 µM) | 12.5 µg/mL (≈ 32.8 µM) | 12.5 µg/mL (≈ 32.8 µM)
COC(=O)c1c(C)nc(C)c2c1C(=O)C=C(Nc1ccc(Br)cc1)C2=O | 12.5 µg/mL (≈ 30.1 µM) | 12.5 µg/mL (≈ 30.1 µM) | 6.3 µg/mL (≈ 15.2 µM) | 12.5 µg/mL (≈ 30.1 µM) | 12.5 µg/mL (≈ 30.1 µM) | 12.5 µg/mL (≈ 30.1 µM)
COC(=O)c1c(C)nc(C)c2c1C(=O)C(Br)=C(Nc1ccc(Cl)cc1)C2=O | 25 µg/mL (≈ 55.6 µM) | 12.5 µg/mL (≈ 27.8 µM) | 12.5 µg/mL (≈ 27.8 µM) | 12.5 µg/mL (≈ 27.8 µM) | 25 µg/mL (≈ 55.6 µM) | 6.3 µg/mL (≈ 14 µM)
COC(=O)c1c(C)nc(C)c2c1C(=O)C(Cl)=C(Nc1ccc(F)c(F)c1)C2=O | 1.6 µg/mL (≈ 3.93 µM) | 12.5 µg/mL (≈ 30.7 µM) | 1.6 µg/mL (≈ 3.93 µM) | 6.3 µg/mL (≈ 15.5 µM) | 6.3 µg/mL (≈ 15.5 µM) | 25 µg/mL (≈ 61.5 µM)
COC(=O)c1c(C)nc(C)c2c1C(=O)C=C(Sc1ccc(C)cc1)C2=O | 6.3 µg/mL (≈ 17.1 µM) | 1.6 µg/mL (≈ 4.35 µM) | 6.3 µg/mL (≈ 17.1 µM) | 3.2 µg/mL (≈ 8.71 µM) | 12.5 µg/mL (≈ 34 µM) | 6.3 µg/mL (≈ 17.1 µM)
COC(=O)c1c(C)nc(C)c2c1C(=O)C(Cl)=C(Nc1ccc(OC)cc1)C2=O | 1.6 µg/mL (≈ 3.99 µM) | 3.2 µg/mL (≈ 7.98 µM) | 3.2 µg/mL (≈ 7.98 µM) | 6.3 µg/mL (≈ 15.7 µM) | 12.5 µg/mL (≈ 31.2 µM) | 12.5 µg/mL (≈ 31.2 µM)
COC(=O)c1c(C)nc(C)c2c1C(=O)C(Cl)=C(Nc1ccc(C)cc1)C2=O | 1.6 µg/mL (≈ 4.16 µM) | 6.3 µg/mL (≈ 16.4 µM) | 1.6 µg/mL (≈ 4.16 µM) | 25 µg/mL (≈ 65 µM) | 3.2 µg/mL (≈ 8.32 µM) | 0.8 µg/mL (≈ 2.08 µM)

— ChEMBL document CHEMBL2346510, “Synthesis and antifungal evaluation of 7-arylamino-5,8-dioxo-5,8-dihydroisoquinoline-4-carboxylates” (2013)
